In ChEMBL document CHEMBL4265873, “Design and discovery of silybin analogues as antiproliferative compounds using a ring disjunctive - Based, natural product lead optimization approach” (Eur J Med Chem, 2017):
Activity calls are given as the source filed them. The calls are words filed in the database; no cut-off is given here.

Columns and labels:
A2780 [1] = experiment: Reduction in mitochondrial potential in human A2780 cells at 2 uM incubated for 12 hrs by Alexa Fluor 488 annexin V and mito-tracker red CMXRos dye staining based flow cytometry; type: functional, cell-based
Procedure, shortened: (§1)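 Cells in complete medium were treated with 0, 2 or 4 µM for 12 h, then trypsinised. They were stained with MitoTracker Red (4 µL of 10 µM working solution per 1 mL of cells) for 30 min at 37 °C under 5% CO2. Cells were then resuspended in annexin-binding buffer with Alexa Fluor 488 annexin V for 15 min. Flow cytometry emission read at 530 and 585 nm. Two independent experiments, each in triplicate.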

[2] = Selectivity index, ratio of IC50 for cytotoxicity in human CRL1459 cells incubated for 68 hrs by MTT assay to IC50 for cytotoxicity in human A2780 cells incubated for 68 hrs by MTT assay; type: toxicity, cell-based; settings: CRL1459 cells versus A2780 cells, read-out: Ratio IC50
2008 [3] = experiment: Cytotoxicity in human OV2008 cells assessed as reduction in cell viability incubated for 68 hrs by MTT assay; type: functional, cell-based; settings: Homo sapiens, 2008, 68 h
Procedure, shortened: (§2)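 Cells were trypsinised and seeded at 5x10^3 cells/well. Compound was added at 0, 0.1, 0.3, 1, 3, 10, 30 and 100 µM for 68 h. MTT (4 mg/mL solution) was then added for 4 h, and the formazan was dissolved in DMSO. Absorbance read at 570 nm. IC50 was derived from % survival across the eight concentrations. Mean ± SD of three independent experiments, each in triplicate.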

2008 [4] = experiment: Induction of apoptosis in human OV2008 cells assessed as apoptosis cells level at 4 uM incubated for 12 hrs by Alexa Fluor 488 annexin V and mito-tracker red CMXRos dye staining based flow cytometry (reference value: 19.6%); type: functional; procedure, shortened: as §1
2008 [5] = experiment: Induction of cell cycle arrest in human OV2008 cells assessed as cell accumulation at G2 phase at 2 uM incubated for 12 hrs by propidium iodide staining based flow cytometry (reference value: 2.5%); type: functional
Procedure, shortened: (§3)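 OV2008 cells were plated at 1x10^6 cells/well and incubated with 0, 2 or 4 µM for 12 h. Cells were trypsinised, washed and resuspended in ice-cold PBS, then stained with propidium iodide for at least 15 min. Phase distribution was measured by flow cytometry. Means ± SD of three independent experiments in triplicate.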

Homo sapiens [6] = species: Homo sapiens; experiment: Inhibition of tubulin alpha in human OV2008 cells assessed as induction of disturbance in cellular microtubule shape and integrity by measuring loss in microtubule long spindle shape at 2 to 4 uM after overnight incubation by immunofluorescence analysis; type: cell-based
Homo sapiens [7] = species: Homo sapiens; experiment: Inhibition of tubulin alpha in human OV2008 cells assessed as induction of disturbance in cellular microtubule shape and integrity by measuring cell shrinkage and rounding at 2 to 4 uM after overnight incubation by immunofluorescence analysis; type: cell-based
MDA-MB-231 = experiment: Cytotoxicity in human MDA-MB-231 cells assessed as reduction in cell viability incubated for 68 hrs by MTT assay; type: functional, cell-based; settings: MDA-MB-231, 68 h; procedure, shortened: as §2
[8] = Selectivity index, ratio of IC50 for cytotoxicity in human CRL1459 cells incubated for 68 hrs by MTT assay to IC50 for cytotoxicity in human OV2008 cells incubated for 68 hrs by MTT assay; type: toxicity, cell-based; settings: CRL1459 cells versus OV2008 cells, read-out: Ratio IC50
2008 [9] = experiment: Reduction in alpha-tubulin expression human OV2008 cells at 2 to 4 uM measured after overnight incubation by Western blot analysis; type: functional, cell-based
A2780 [10] = experiment: Induction of apoptosis in human A2780 cells assessed as apoptosis cells level at 4 uM incubated for 12 hrs by Alexa Fluor 488 annexin V and mito-tracker red CMXRos dye staining based flow cytometry (reference value: 0.0%); type: functional; procedure, shortened: as §1
DU-145 = experiment: Cytotoxicity in human DU145 cells assessed as reduction in cell viability incubated for 68 hrs by MTT assay; type: functional, cell-based; settings: DU-145, 68 h; procedure, shortened: as §2
ZR-75-1 = experiment: Cytotoxicity in human ZR-75-1 cells assessed as reduction in cell viability incubated for 68 hrs by MTT assay; type: functional, cell-based; settings: ZR-75-1, 68 h; procedure, shortened: as §2
A2780 [11] = experiment: Inhibition of cell proliferation of human A2780 cells at 1 to 8 uM incubated for 10 to 50 hrs; type: functional, cell-based
Procedure, shortened: (§4)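 OV2008 or A2780 cells were seeded at low density (1x10^3 cells/well) and given 0, 2, 4 or 8 µM. Live-cell images were taken every 2 h for up to 48 h. Confluence at each time point was quantified with a confluence mask and plotted as timeline curves. Means ± SD of three independent experiments.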

OV2008 (Homo sapiens) = experiment: Induction of cell cycle arrest in human OV2008 cells assessed as increase in cell accumulation at subG1 phase at 2 to 4 uM incubated for 12 hrs by propidium iodide staining based flow cytometry
2008 [12] = experiment: Induction of apoptosis in human OV2008 cells assessed as apoptosis cells level at 2 uM incubated for 12 hrs by Alexa Fluor 488 annexin V and mito-tracker red CMXRos dye staining based flow cytometry (reference value: 19.6%); type: functional; procedure, shortened: as §1
2008 [13] = experiment: Induction of cell cycle arrest in human OV2008 cells assessed as cell accumulation at G1 phase at 2 uM incubated for 12 hrs by propidium iodide staining based flow cytometry (reference value: 79.1%); type: functional; procedure, shortened: as §3
2008 [14] = experiment: Induction of morphological changes in human OV2008 cells at 1 to 4 uM incubated for 68 hrs; type: functional, cell-based
Procedure, shortened: (§5)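 OV2008 and A2780 cells, with CHO alongside, were exposed to 0, 1, 2 or 4 µM for 68 h. Each triplicate treatment was photographed at 20X under an inverted microscope to assess morphology.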

[15] = Selectivity index, ratio of IC50 for cytotoxicity in CHO cells incubated for 68 hrs by MTT assay to IC50 for cytotoxicity in human A2780 cells incubated for 68 hrs by MTT assay; type: toxicity, cell-based; settings: Chinese hamster (CHO cells), CHO cells versus A2780 cells, read-out: Ratio IC50
A2780 [16] = experiment: Cytotoxicity in human A2780 cells assessed as reduction in cell viability incubated for 68 hrs by MTT assay; type: functional, cell-based; settings: A2780, 68 h; procedure, shortened: as §2
[17] = Selectivity index, ratio of IC50 for cytotoxicity in CHO cells incubated for 68 hrs by MTT assay to IC50 for cytotoxicity in human OV2008 cells incubated for 68 hrs by MTT assay; type: toxicity, cell-based; settings: Chinese hamster (CHO cells), CHO cells versus OV2008 cells, read-out: Ratio IC50
CHO = experiment: Cytotoxicity in CHO cells assessed as reduction in cell viability incubated for 68 hrs by MTT assay; type: cell-based; settings: Cricetulus griseus; procedure, shortened: as §2
2008 [18] = experiment: Induction of cell cycle arrest in human OV2008 cells assessed as cell accumulation at S phase at 2 uM incubated for 12 hrs by propidium iodide staining based flow cytometry (reference value: 5.2%); type: functional; procedure, shortened: as §3
Homo sapiens [19] = species: Homo sapiens; experiment: Inhibition of tubulin alpha in human OV2008 cells assessed as reduction in alpha-tubulin fluorescence at 2 to 4 uM after overnight incubation by immunofluorescence analysis; type: cell-based
2008 [20] = experiment: Inhibition of cell proliferation of human OV2008 cells at 1 to 8 uM incubated for 10 to 50 hrs; type: functional, cell-based; procedure, shortened: as §4
A2780 [21] = experiment: Induction of morphological changes in human A2780 cells at 1 to 4 uM incubated for 68 hrs; type: functional, cell-based; procedure, shortened: as §5
2008 [22] = experiment: Induction of cell cycle arrest in human OV2008 cells assessed as cell accumulation at subG1 phase at 4 uM incubated for 12 hrs by propidium iodide staining based flow cytometry (reference value: 11.3%); type: functional; procedure, shortened: as §3

O=C(/C=C/c1cccc(OCc2ccccc2)c1)c1ccc(O)cc1
Activity (A2780 [1]): Active
selectivity ratio at 68 h [2]: 6 to 30
IC50 2008 [3]: 0.8 µM
Activity 2008 [4]: 42.5%
Activity 2008 [5]: 2.7%
inhibition (Homo sapiens [6]): Active
inhibition (Homo sapiens [7]): Active
IC50 (MDA-MB-231): 2.9 µM
selectivity ratio at 68 h [8]: 6 to 30
Activity 2008 [9]: Active
Activity (A2780 [10]): 38%
IC50 (DU-145): 6.3 µM
IC50 (ZR-75-1): 4.9 µM
inhibition (A2780 [11]): Active
Activity (OV2008 (Homo sapiens)): Dose-dependent effect
Activity 2008 [12]: 38.1%
Activity 2008 [13]: 58.4%
Activity 2008 [14]: Active
selectivity ratio at 68 h [15]: 6 to 30
IC50 (A2780 [16]): 1 µM
selectivity ratio at 68 h [17]: 6 to 30
IC50 (CHO): 8.1 µM
Activity 2008 [18]: 4.4%
inhibition (Homo sapiens [19]): Active
inhibition 2008 [20]: Active
Activity (A2780 [21]): Active
Activity 2008 [22]: 33.9%
